Assay outcomes deposited in PubChem BioAssay by several laboratories.
XiGFP reactiv: activators of inactive X chromosome reactivation, primary screen, imaging, XiGFP fibroblasts, GFP high-content imaging, set 2 | XiGFP mouse fibroblasts, % GFP-positive cells imaging, 3 d; cells co-treated with 5-aza-dC sensitizer; scaled so ellipticine positive control = 100% | activation, % at 7.58 µM | 360,000 compounds, 0.055% hits | AID 743238, 2013;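 active means mean normalized replicate activation at least 10% and every replicate at or above 10%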
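System: 68-5-11 XiGFP fibroblast line | Buffer or medium: DMEM containing 5-aza-dC | Compound: Single point | Times: Compounds 3 days, fix/stain 15 min at room temperature | Benchmarks: Positive control ellipticine, 6 µM final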
NadD inh: inhibitors of S. aureus NadD, primary screen, biochemical, colorimetric, uHTS | inhibition, % at 20 µM | AID 602399, 2012 | 360,000 compounds, 0.78% hits | purified NadD enzyme, colorimetric absorbance read-out | Nicotinate-nucleotide adenylyltransferase NadD (Staphylococcus aureus N315); in the data active means inhibition above about 26%
ABHD5 PLIN5 PPI: ABHD5-PLIN5 interaction inhibitors, primary screen, cell lysate, split luciferase complementation, luminescence. 360,000 compounds, 0.78% hits. inhibition, % at 4 µM. Split G. princeps luciferase complementation, 4 h. Perilipin-5 (Homo sapiens) + 1-acylglycerol-3-phosphate O-acyltransferase ABHD5 (Homo …;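 active means inhibition above the mean inhibition across every tested compound plus 3 SD, cut at about 22% in these data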
Target sequence (Q00G26 whole entry, looked up): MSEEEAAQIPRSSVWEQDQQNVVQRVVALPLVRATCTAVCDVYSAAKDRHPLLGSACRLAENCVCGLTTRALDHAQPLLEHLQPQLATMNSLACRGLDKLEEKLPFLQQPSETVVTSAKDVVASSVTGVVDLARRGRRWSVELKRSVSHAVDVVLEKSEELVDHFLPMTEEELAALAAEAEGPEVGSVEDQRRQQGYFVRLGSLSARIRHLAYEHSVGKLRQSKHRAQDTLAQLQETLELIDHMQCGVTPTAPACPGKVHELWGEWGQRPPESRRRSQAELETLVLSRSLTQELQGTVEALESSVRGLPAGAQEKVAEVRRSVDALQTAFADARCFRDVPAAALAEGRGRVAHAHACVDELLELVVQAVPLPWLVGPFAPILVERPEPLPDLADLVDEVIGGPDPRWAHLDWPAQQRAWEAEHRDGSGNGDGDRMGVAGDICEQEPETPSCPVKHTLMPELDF
Target sequence (Q8WTS1 whole entry, looked up): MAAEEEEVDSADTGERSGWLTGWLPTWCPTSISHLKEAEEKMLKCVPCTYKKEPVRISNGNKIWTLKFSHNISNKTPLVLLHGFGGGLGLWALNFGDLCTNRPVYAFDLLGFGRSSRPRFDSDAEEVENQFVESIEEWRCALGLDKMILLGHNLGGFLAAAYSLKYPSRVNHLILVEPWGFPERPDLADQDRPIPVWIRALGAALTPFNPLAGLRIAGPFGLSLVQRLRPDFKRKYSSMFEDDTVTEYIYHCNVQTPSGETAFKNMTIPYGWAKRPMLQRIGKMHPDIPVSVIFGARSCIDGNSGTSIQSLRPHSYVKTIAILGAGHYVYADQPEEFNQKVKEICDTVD
Rpn11 block: Rpn11 (PSMD14) deubiquitinase inhibitors, primary screen, biochemical, fluorescence polarization, uHTS; 26S proteasome non-ATPase regulatory subunit 14 (Homo sapiens), O00487; human 26S proteasome, Ub4-pepOG fluorescence polarization; 20S core pre-blocked with epoxomicin; inhibition, % at 20 µM; 360,000 compounds, 0.59% hits;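 active means inhibition at 20 µM, scaled to each plate's controls, above about 33%, limit read from the data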
Rin1-Abl PPI inh: inhibitors of Rin1-Abl protein binding, primary screen, biochemical, TR-FRET. inhibition, % at 7.35 µM. 360,000 compounds, 0.4% hits; in the data active means inhibition above about 5%, passing the limit was not always enough
ABHD5 PLIN5 conf: ABHD5-PLIN5 interaction inhibitors, confirmation, biochemical, luminescence | shares compounds with ABHD5 PLIN5 PPI | inhibition, % at 4 µM | 2,200 compounds, 67% hits; in the data active means inhibition above about 23%
HNF4 counter: HNF4 dimerization inhibitors, counter-screen for ABHD5-PLIN5 interaction inhibitor project, biochemical, split-luciferase complementation, luminescence; shares compounds with ABHD5 PLIN5 PPI; inhibition, % at 4 µM; 2,200 compounds, 77% hits;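 active means mean inhibition across replicate wells exceeding the computed hit threshold, cut at about 13% in these data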;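 further: light from luciferase halves that rejoin when HNF4 fusion proteins dimerize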
Hits are given with their value; – = inactive; ? = inconclusive; · = not tested or not shown. The list is not random: actives were taken first. Their share in the collection is about 1.9%.

SMILES	XiGFP reactiv	NadD inh	ABHD5 PLIN5 PPI	Rpn11 block	Rin1-Abl PPI inh	ABHD5 PLIN5 conf	HNF4 counter
Cc1ccc(-n2nc(C)c3c(C)c(CCC(=O)Nc4ccc(CN5CCCC5)cc4)c(C)nc32)cc1	–	–	29	–	–	–	–
O=C(Nc1ccc(Cl)cc1)N[C@@H]1CC[C@@H](CCNS(=O)(=O)c2ccccc2F)O[C@H]1CO	–	·	·	·	·	·	·
N#Cc1ccc(/C=C/C(=O)c2ccco2)cc1	–	–	63	–	–	93	95
Cc1cc(C)c2nc(-c3ccccn3)cc(C(=O)NCc3ccco3)c2c1	·	–	45	–	–	–	26
C[C@@H]1CN(C)C(=O)c2cccc(N)c2O[C@H]1CN(C)S(C)(=O)=O	–	·	·	·	·	·	·
COC(=O)C1=C(O)/C(=C\c2ccc(CNS(=O)(=O)c3ccc(Cl)cc3)o2)N=C1C	–	–	31.6	–	–	28.8	39.0
O=C1C=C(C2OC(CO)C(O)C2O)C(=O)N1 (stereo unspecified)	·	–	68	–	–	48	104
CCOC(=O)CC(S(=O)(=O)c1ccccc1)S(=O)(=O)c1ccccc1	–	–	52	–	–	38	89
COc1cccc(OCC(O)CN2CCC(CN3C(=O)c4cccc5cccc(c45)C3=O)CC2)c1 (stereo unspecified)	–	–	–	–	–	·	·
CO[C@H]1CN(C)C(=O)c2ccc(NC(=O)C3CC3)cc2OC[C@@H](C)N(C(=O)c2ccccc2F)C[C@H]1C	–	·	·	·	·	·	·
CC(/C=C1\SC(=S)N(NC(=O)c2ccncc2)C1=O)=C\c1ccccc1	–	–	–	–	–	·	·
O=C1/C(=C/C=C/c2ccccc2)Oc2c1ccc(O)c2CN1CCN(CCO)CC1	–	–	30.7	–	–	–	17.8
O=C(CSc1c2c(nc3cc(Cl)ccc13)CCCC2)NCc1ccco1	·	–	24	–	–	42	38
Cc1cccc2sc(N(CCCN(C)C)C(=O)CN3C(=O)c4ccccc4C3=O)nc12	?	–	–	–	–	·	·
CCCn1c(CC)nc([N+](=O)[O-])c1S(=O)(=O)c1ccccc1	·	–	41.5	–	–	50.2	54.1
CCOc1ccc(S(=O)(=O)N(C)CC(=O)NCc2ccco2)cc1	–	–	–	–	–	·	·
COc1ccc2c3c([nH]c2c1)[C@@H](CO)N(Cc1ccc(F)cc1)CC31CN(C(=O)NC(C)C)C1	–	·	·	·	·	·	·
Cc1ccc(C(=O)/C=C/c2ccccc2[N+](=O)[O-])cc1	–	–	52	–	–	85	78
COc1ccc(S(=O)(=O)N(C)C[C@H]2Oc3c(NC(=O)c4ccncc4)cccc3C(=O)N([C@@H](C)CO)C[C@H]2C)cc1	–	·	·	·	·	·	·
CCC(=O)N(C)C[C@@H]1Oc2cc(-c3cccc(OC)c3)ccc2S(=O)(=O)N([C@@H](C)CO)C[C@@H]1C	–	·	·	·	·	·	·
CN(C)CCOc1ccc(-c2c(-c3ccsc3)sc3ccccc23)cc1	–	–	29.2	–	–	–	–
C#CCN1C(=O)S/C(=C\c2ccc(-c3ccc(C(=O)O)cc3C)o2)C1=O	–	–	–	–	–	·	·
O=C(Cc1cccnc1)N1CC[C@H]2[C@H](CO)Nc3ccc(C#Cc4cccc(F)c4)cc3[C@H]21	–	·	·	·	·	·	·
Cc1ccc(/C=C/C(=O)c2nc3ccccc3[nH]2)cc1	·	–	69	–	–	90	85
COC(=O)c1ccc(C23CC4(C2)[C@H](CN(Cc2cccnc2)[C@@H]4c2ccccc2)C3c2ccc(C(F)(F)F)cc2)cc1 (stereo partly specified)	–	·	·	·	·	·	·
SMILES	XiGFP reactiv	NadD inh	ABHD5 PLIN5 PPI	Rpn11 block	Rin1-Abl PPI inh	ABHD5 PLIN5 conf	HNF4 counter
Cc1[nH]c(C)c(C(=O)/C=C/c2ccc([N+](=O)[O-])cc2)c1C	–	–	25	–	–	39	44
C[C@H]1CCCCO[C@H](CN(C)S(=O)(=O)c2cccs2)[C@@H](C)CN([C@@H](C)CO)C(=O)c2cc(NC(=O)CCCN(C)C)ccc2O1	–	·	·	·	·	·	·
CC(C)C[C@@H](CN)NC(=O)c1nc[nH]c1C(=O)N[C@@H](Cc1c[nH]c2ccccc12)C(=O)CNC[C@H](C)NC(=O)c1nc[nH]c1C(=O)N[C@@H](C)C(=O)O	–	–	–	–	–	·	·
C=CCn1c(SCC(N)=O)nc2scc(-c3ccc(C)o3)c2c1=O	–	–	–	–	–	·	·
COc1ccccc1/C=C/C=N/n1c(-c2ccc(F)cc2)n[nH]c1=S	–	–	52.3	–	–	–	–
O=C1/C(=C/c2ccccc2)CCc2ccc(Cl)nc21	–	–	75.6	–	–	91.2	74.5
Oc1ccc(/C=N/Nc2nccnc2Cl)c(O)c1	·	–	–	–	–	·	·
COc1ccccc1C=CC(=O)C=Cc1ccccc1OC	–	–	32.3	–	–	72.4	44.7
COc1cc(CC(=O)OCc2cccc([N+](=O)[O-])c2)cc(OC)c1OC	–	–	–	–	–	·	·
Clc1ccc2nc(-c3ccco3)c(Cc3ccccc3)n2c1	–	–	55.1	–	–	57.6	72.4
CC(=O)N1CC2(C1)[C@@H](c1ccc(-c3ccc(F)cc3)cc1)[C@@H](CO)N2C(C)=O	–	·	·	·	·	·	·
CCOc1cc(CNCCO)cc(Br)c1OCc1ccc(Cl)cc1	·	–	25.3	–	–	–	–
CC(C)C(NS(=O)(=O)c1ccccc1)C(=O)OCc1cc([N+](=O)[O-])cc2c1OCOC2 (stereo unspecified)	–	–	44.9	–	–	–	–
c1cc2c(cc1C1CCCCC1)c1c3n2CCCNC3CCC1 (stereo unspecified)	·	–	27	–	–	–	–
COc1cc(N=c2ssnc2Cl)cc(OC)c1OC	·	–	61	–	–	68	103
C[C@H](CO)N1C[C@H](C)[C@@H](CN(C)S(=O)(=O)c2cn(C)cn2)Oc2c(NC(=O)Cc3ccccc3)cccc2C1=O	–	·	·	·	·	·	·
O=C(Nc1ccc(Cl)cc1)c1cccs1	·	–	–	–	–	·	·
O=C(/C=C/c1ccc(O)cc1)c1ccccc1	–	–	–	–	–	·	·
N#C/C(=C\c1ccncc1)c1nc2ccccc2[nH]1	–	–	–	–	–	·	·
CC(C)[C@@H]1C(=O)N[C@H](c2ccc3c(c2)OCO3)CC=CC[C@H](C)Oc2ccccc2C(=O)N1C (mixture of isomers)	–	·	·	·	·	·	·
CCCCNC(=O)Nc1ccc2c(c1)N(C)C(=O)c1ccccc1S2	–	–	50	–	–	68	–
CCN1CCN(Cc2c(O)ccc3c2O/C(=C\C=C\c2ccccc2)C3=O)CC1	–	–	34.0	·	–	23.5	19.4
COCC(=O)N(C)C[C@@H]1Oc2cc(-c3ccccc3)ccc2S(=O)(=O)N([C@H](C)CO)C[C@H]1C	–	·	·	·	·	·	·
CC(C)[C@@H]1C(=O)N[C@@H](c2ccccc2)CC=CC[C@H](C)Oc2ccccc2C(=O)N1C (mixture of isomers)	–	·	·	·	·	·	·
